In ChEMBL document CHEMBL2040797, “Synthesis of benzimidazoles bearing oxadiazole nucleus as anticancer agents” (2012):

What was measured:
Format in all cases: functional
HOP-92 = experiment: Growth inhibition of human HOP92 cells at 10 uM after 48 hrs by sulforhodamine B assay; conditions: HOP-92, 48 h, read-out: GI
Outline: (§1)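 NCI one-dose primary screen at 10 (printed mM) across the 60-line panel. Cells in RPMI 1640 with 5% FBS and 2 mM L-glutamine, plated at 5000–40,000 cells/well and incubated 24 h before dosing. Exposure 48 h at 37 °C, 5% CO2. Adherent cells were fixed with cold TCA, suspension cells fixed after settling. SRB stain, absorbance 515 nm. Reported as percent growth of treated cells relative to control.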

NCI-H23 = experiment: Growth inhibition of human NCI-H23 cells at 10 uM after 48 hrs by sulforhodamine B assay; conditions: NCI-H23, 48 h, read-out: GI; outline: as §1
HCT-15 = experiment: Growth inhibition of human HCT15 cells at 10 uM after 48 hrs by sulforhodamine B assay; conditions: HCT-15, 48 h, read-out: GI; outline: as §1
SF-268 = experiment: Growth inhibition of human SF268 cells at 10 uM after 48 hrs by sulforhodamine B assay; conditions: SF-268, 48 h, read-out: GI; outline: as §1
SF-295 [1] = experiment: Growth inhibition of human SF295 cells at 10 uM after 48 hrs by sulforhodamine B assay; conditions: SF-295, 48 h, read-out: GI; outline: as §1
SF-539 [2] = experiment: Growth inhibition of human SF539 cells at 10 uM after 48 hrs by sulforhodamine B assay; conditions: SF-539, 48 h, read-out: GI; outline: as §1
LOX IMVI [3] = experiment: Growth inhibition of human LOXIMVI cells at 10 uM after 48 hrs by sulforhodamine B assay; conditions: read-out: GI; outline: as §1
SK-MEL-28 = experiment: Growth inhibition of human SK-MEL-28 cells at 10 uM after 48 hrs by sulforhodamine B assay; conditions: SK-MEL-28, 48 h, read-out: GI
Outline: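 NCI-60 single-dose screen. Cells grown in RPMI 1640 with 5% FBS and L-glutamine, plated at 5000–40,000 cells/well by doubling time, and preincubated 24 h at 37 °C, 5% CO2. Compound stocks in DMSO, added at one concentration, then incubated 48 h. Adherent cells fixed with cold TCA (10% final), stained with 0.4% SRB, dye solubilized in 10 mM Tris base, A515 read. Reported as percent growth relative to untreated control.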

OVCAR-4 = experiment: Growth inhibition of human OVCAR4 cells at 10 uM after 48 hrs by sulforhodamine B assay; conditions: OVCAR-4, 48 h, read-out: GI; outline: as §1
786-0 = experiment: Growth inhibition of human 786-0 cells at 10 uM after 48 hrs by sulforhodamine B assay; conditions: 786-0, 48 h, read-out: GI; outline: as §1
CAKI-1 = experiment: Growth inhibition of human Caki1 cells at 10 uM after 48 hrs by sulforhodamine B assay; conditions: CAKI-1, 48 h, read-out: GI; outline: as §1
RXF 393 = experiment: Growth inhibition of human RXF393 cells at 10 uM after 48 hrs by sulforhodamine B assay; conditions: RXF 393, 48 h, read-out: GI; outline: as §1
MDA-MB-468 = experiment: Growth inhibition of human MDA-MB-468 cells at 10 uM after 48 hrs by sulforhodamine B assay; conditions: MDA-MB-468, 48 h, read-out: GI; outline: as §1
A549 [4] = experiment: Cytotoxicity against human A549 cells after 48 hrs by sulforhodamine B assay; conditions: A549, 48 h
Outline: (§2)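 NCI 60-panel screen. Cells were grown in RPMI 1640 with 5% FBS and L-glutamine and plated at 5000–40,000 cells/well according to doubling time. They were preincubated 24 h at 37 °C, 5% CO2, then exposed 48 h to five 10-fold dilutions. Adherent cells were fixed with cold TCA, final 10%; suspension cells were fixed after settling. Cells were stained with 0.4% SRB and read at 515 nm. Tz/C/Ti growth curves gave GI50, TGI and LC50.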

NCI-H460 = experiment: Cytotoxicity against human NCI-H460 cells after 48 hrs by sulforhodamine B assay; conditions: NCI-H460, 48 h; outline: as §2
SW-620 = experiment: Cytotoxicity against human SW620 cells after 48 hrs by sulforhodamine B assay; conditions: SW-620, 48 h; outline: as §2
SF-295 [5] = experiment: Cytotoxicity against human SF295 cells after 48 hrs by sulforhodamine B assay; conditions: SF-295, 48 h; outline: as §2
SF-539 [6] = experiment: Cytotoxicity against human SF539 cells after 48 hrs by sulforhodamine B assay; conditions: SF-539, 48 h; outline: as §2
LOX IMVI [7] = experiment: Cytotoxicity against human LOXIMVI cells after 48 hrs by sulforhodamine B assay; outline: as §2
Malme-3M = experiment: Cytotoxicity against human MALME-3M cells after 48 hrs by sulforhodamine B assay; outline: as §2
MDA-MB-435 = experiment: Cytotoxicity against human MDA-MB-435 cells after 48 hrs by sulforhodamine B assay; conditions: MDA-MB-435, 48 h; outline: as §2
UACC-62 = experiment: Cytotoxicity against human UACC62 cells after 48 hrs by sulforhodamine B assay; conditions: UACC-62, 48 h
Outline: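 NCI 60 panel five-dose screen. Cells in RPMI 1640 with 5% FBS and 2 mM L-glutamine, plated at 5000–40,000 cells/well and preincubated 24 h. Compounds were tested at five 10-fold concentrations (0.01–100) for 48 h at 37 °C, 5% CO2. Cells were fixed with TCA and stained with SRB, absorbance 515 nm. GI50, TGI and LC50 were taken from % growth curves against time-zero and control.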

ACHN = experiment: Cytotoxicity against human ACHN cells after 48 hrs by sulforhodamine B assay; outline: as §2
DU-145 = experiment: Cytotoxicity against human DU145 cells after 48 hrs by sulforhodamine B assay; conditions: DU-145, 48 h; outline: as §2
K562 = experiment: Growth inhibition of human K562 cells at 10 uM after 48 hrs by sulforhodamine B assay; conditions: K562, 48 h, read-out: GI; outline: as §1
MOLT-4 = experiment: Growth inhibition of human MOLT4 cells at 10 uM after 48 hrs by sulforhodamine B assay; conditions: MOLT-4, 48 h, read-out: GI; outline: as §1
RPMI-8226 = experiment: Growth inhibition of human RPMI8226 cells at 10 uM after 48 hrs by sulforhodamine B assay; conditions: RPMI-8226, 48 h, read-out: GI; outline: as §1
A549 [8] = experiment: Growth inhibition of human A549 cells at 10 uM after 48 hrs by sulforhodamine B assay; conditions: A549, 48 h, read-out: GI; outline: as §1
[9] = read-out: LC50 (the source's name)

Compound: O=C(CCc1nnc(-c2ccc(Cl)cc2Cl)o1)c1nc2ccccc2[nH]1
- inhibition of growth at 10 µM (HOP-92): 93.3%
- inhibition of growth at 10 µM (NCI-H23): 38.1%
- inhibition of growth at 10 µM (HCT-15): 18.5%
- inhibition of growth at 10 µM (SF-268): 31.9%
- inhibition of growth at 10 µM (SF-295 [1]): 40.5%
- inhibition of growth at 10 µM (SF-539 [2]): 4.76%
- inhibition of growth at 10 µM (LOX IMVI [3]): 44.9%
- inhibition of growth at 10 µM (SK-MEL-28): 17.3%
- inhibition of growth at 10 µM (OVCAR-4): 41.2%
- inhibition of growth at 10 µM (786-0): 26.2%
- inhibition of growth at 10 µM (CAKI-1): 40.2%
- inhibition of growth at 10 µM (RXF 393): 18.4%
- inhibition of growth at 10 µM (MDA-MB-468): 102%
- GI50 (A549 [4]): 10.4 µM
- TGI (A549 [4]): 100 µM
- CC50 (A549 [4]; [9]): 100 µM
- GI50 (NCI-H460): 4.99 µM
- TGI (NCI-H460): 28.6 µM
- CC50 (NCI-H460; [9]): 100 µM
- GI50 (SW-620): 3.46 µM
- TGI (SW-620): 16.3 µM
- CC50 (SW-620; [9]): 74.3 µM
- GI50 (SF-295 [5]): 5.98 µM
- TGI (SF-295 [5]): 42.9 µM
- CC50 (SF-295 [5]; [9]): 100 µM
- GI50 (SF-539 [6]): 10.5 µM
- TGI (SF-539 [6]): 39.6 µM
- CC50 (SF-539 [6]; [9]): 100 µM
- GI50 (LOX IMVI [7]): 4.03 µM
- TGI (LOX IMVI [7]): 39.8 µM
- CC50 (LOX IMVI [7]; [9]): 100 µM
- GI50 (Malme-3M): 13 µM
- TGI (Malme-3M): 52.6 µM
- CC50 (Malme-3M; [9]): 100 µM
- GI50 (MDA-MB-435): 2 µM
- TGI (MDA-MB-435): 4.77 µM
- CC50 (MDA-MB-435; [9]): 100 µM
- GI50 (UACC-62): 3.34 µM
- TGI (UACC-62): 27.8 µM
- CC50 (UACC-62; [9]): 100 µM
- GI50 (ACHN): 11.9 µM
- TGI (ACHN): 100 µM
- CC50 (ACHN; [9]): 100 µM
- GI50 (DU-145): 17.8 µM
- TGI (DU-145): 100 µM
- CC50 (DU-145; [9]): 100 µM
- inhibition of growth at 10 µM (K562): 97.8%
- inhibition of growth at 10 µM (MOLT-4): 79.3%
- inhibition of growth at 10 µM (RPMI-8226): 69.1%
- inhibition of growth at 10 µM (A549 [8]): 30.3%
